The results in this text go back to ChEMBL document CHEMBL1134284, “The biological effects of structural variation at the meta position of the aromatic rings and at the end of the alkenyl chain in the alkenyldiarylmethane series of non-nucleoside reverse transcriptase inhibitors” (J Med Chem, 2001).

Molecules are shown by their SMILES. Where only a bound is given, the exact number is not on record here.

In data set [1] the test system is CCRF-CEM. As to the kind of experiment: Antiviral activity against site directed resistant isolate HIV-1 V106A in CEM cells. It counts as functional, cell-based, Homo sapiens. The procedure, abridged:
(§1)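 CEM-SS cells in RPMI 1640 with 10% heat-inactivated FBS were infected with NL4-3 molecular clones carrying site-directed RT mutations. Cytoprotection from virus-induced syncytial killing was read by MTS/phenazine ethosulfate reduction (A490) 6 days after infection. […] Triplicate, variation of mean about 10%.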

The test system of data set [2] is CCRF-CEM. Briefly: Antiviral activity against site directed resistant isolate HIV-1 Y188C in CEM cells. It is filed as functional, cell-based, Homo sapiens. The procedure, abridged:
as §1

Data set [3] is described as follows: Antiviral activity against subtype isolate F strain in PBLs (peripheral blood lymphocytes). It counts as functional, cell-based, Homo sapiens. To be noted: Homo sapiens. The procedure, abridged:
(§2)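 PBMCs isolated from hepatitis- and HIV-seronegative donors by Ficoll-Hypaque gradient and stimulated 3 days with phytohemagglutinin/IL-2. Infected with pediatric low-passage clinical isolates or NIAID subtype isolates, in RPMI 1640 with 10% FBS, 2 mM glutamine, penicillin/streptomycin. Replication read as supernatant reverse transcriptase activity. […] Run in triplicate, with AZT as positive control.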

Data set [4] concerns CCRF-CEM. As to the kind of experiment: Antiviral activity against site directed wild-type enzyme isolate HIV-1 NL4-3WT in CEM cells. As to conditions: Homo sapiens; call rule not given here. It counts as functional, cell-based. The essentials:
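Wild-type NL4-3 in CEM-SS cells, measured both by MTS cytoprotection 6 days after infection and by p24 ELISA. The IC50 is the mean of the two methods' values.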

Data set [5] is described as follows: Antiviral activity against Ba-L monocyte tropic isolate strain in monocyte. It is filed as functional. As to conditions: Homo sapiens. The procedure, abridged: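 Monocytes isolated from hepatitis- and HIV-seronegative donors by Ficoll-Hypaque gradient, cultured 6 days into macrophages, then infected with Ba-L. Medium RPMI 1640 with 10% FBS, 2 mM glutamine, penicillin/streptomycin. Replication read as p24 antigen by ELISA 6 days postinfection. […] Run in triplicate, with AZT as positive control.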

Data set [6] in a line: Antiviral activity against subtype isolate G strain in PBLs (peripheral blood lymphocytes). It is filed as functional, cell-based. As to conditions: Homo sapiens. The procedure, abridged: as §2
Data set [7] in a line: Antiviral activity against subtype isolate B strain in PBLs (peripheral blood lymphocytes). It counts as functional, cell-based, Homo sapiens. The essentials: as §2
Data set [8] can be described thus: Antiviral activity against subtype isolate O strain in PBLs (peripheral blood lymphocytes). It is filed as functional, cell-based, Homo sapiens. The essentials: as §2
Data set [9] concerns CCRF-CEM. As to the kind of experiment: Antiviral activity against site directed resistant isolate HIV-1 K101E in CEM cells. It counts as functional, cell-based, Homo sapiens.
The nature of data set [10]: Antiviral activity against subtype isolate A strain in PBLs (peripheral blood lymphocytes). It counts as functional, cell-based. To be noted: Homo sapiens. The procedure, abridged: as §2
A short description of data set [11]: Antiviral activity against subtype isolate D strain in PBLs (peripheral blood lymphocytes). To be noted: Homo sapiens. It is filed as functional, cell-based. The essentials: as §2
Data set [12] relates to CEM-SS. Briefly: Concentration required for cytotoxicity against mock infected CEM-SS cells. It is filed as functional. To be noted: Homo sapiens. The procedure, abridged:
(§3)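 CEM-SS cells kept in RPMI 1640 with 10% heat-inactivated FBS, 2 mM glutamine, penicillin/streptomycin. Microtiter assay with cytopathic HIV-1 RF, or mock infection for toxicity. Viability read by MTS/phenazine ethosulfate reduction (absorbance 490 nm) 6 days after infection. […] Triplicate.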

For data set [13], the system named is CCRF-CEM. As to the kind of experiment: Antiviral activity against site directed 4X AZT resistant isolate HIV-1 in CEM cells. It counts as functional, cell-based, Homo sapiens. As to conditions: Homo sapiens, CCRF-CEM.
The subject of data set [14] is CCRF-CEM. Briefly: Antiviral activity against site directed resistant isolate HIV-1 Y181C in CEM cells. It counts as functional, cell-based, Homo sapiens. The procedure, abridged: as §1
A short description of data set [15]: Antiviral activity against TEKI virus strain in PBLs (peripheral blood lymphocytes). It is filed as functional, cell-based. To be noted: Homo sapiens. The essentials:
as §2

Data set [16] relates to CCRF-CEM. Briefly: Antiviral activity against site directed resistant isolate HIV-1 V179D in CEM cells. It counts as functional, cell-based, Homo sapiens. The essentials:
as §1

Data set [17] in a line: Antiviral activity against ROJO virus strain in PBLs (peripheral blood lymphocytes). It is filed as functional, cell-based. As to conditions: Homo sapiens. The procedure, abridged:
as §2

Data set [18] concerns Human immunodeficiency virus type 1 (RF/HAT ISOLATE). As to the kind of experiment: Inhibitory concentration for cytopathicity of HIV-1RF in CEM-SS cells. It counts as functional, organism-based. As to conditions: Human immunodeficiency virus 1, RF. The procedure, abridged: as §3
(Cytopathic effects are the visible damage that an infection or toxin causes in cultured cells.)

The test system of data set [19] is CCRF-CEM. As to the kind of experiment: Antiviral activity against site directed resistant isolate HIV-1 K103N in CEM cells. It counts as functional, cell-based, Homo sapiens. The essentials:
as §1

For data set [20], the system named is CCRF-CEM. Briefly: Antiviral activity against site directed resistant isolate HIV-1 L100I in CEM cells. It counts as functional, cell-based, Homo sapiens. The essentials:
as §1

Data set [21] in a line: Antiviral activity against WEJO virus strain in PBLs (peripheral blood lymphocytes). It counts as functional, cell-based. As to conditions: Homo sapiens. The procedure, abridged: as §2
For data set [22], the system named is CCRF-CEM. Briefly: Antiviral activity against site directed 4X AZT resistant isolate HIV-1 L100I in CEM cells. It counts as functional, cell-based, Homo sapiens. The essentials: (§4)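 CEM-SS cells infected with low-cytopathicity site-directed RT-mutant NL4-3 clones (A98G, L74V, 4XAZT = D67N/K70R/T215Y/K219Q, 4XAZT/L100I). Replication was quantified by p24 ELISA rather than cytoprotection. […] Triplicate, variation of mean about 10%.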

Data set [23] in a line: Antiviral activity against subtype isolate C strain in PBLs (peripheral blood lymphocytes). It counts as functional, cell-based. As to conditions: Homo sapiens. The essentials:
as §2

Data set [24] deals with CCRF-CEM. Briefly: Antiviral activity against site directed resistant isolate HIV-1 L74V in CEM cells. It counts as functional, cell-based, Homo sapiens. The essentials:
as §4

Data set [25] can be described thus: Antiviral activity against SLKA virus strain in PBLs (peripheral blood lymphocytes). It counts as functional, cell-based. To be noted: Homo sapiens. The procedure, abridged: as §2
Data set [26] can be described thus: Antiviral activity against multi drug resistant MDR 769 strain in PBLs (peripheral blood lymphocytes). It counts as functional, cell-based. To be noted: Homo sapiens. The procedure, abridged:
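PBMC from hepatitis- and HIV-seronegative donors isolated by Ficoll-Hypaque gradient and stimulated 3 days with phytohemagglutinin/IL-2 before infection. Medium RPMI 1640 with 10% FBS, 2 mM glutamine, penicillin/streptomycin. Replication read as supernatant reverse transcriptase activity. […] Run in triplicate, SD within triplicate under 10%; AZT positive control.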

In data set [27] the test system is CEM-SS. Briefly: Inhibitory concentration for cytopathicity of HIV-1RF in CEM-SS cells; Not active. It counts as functional, cell-based, Homo sapiens. The procedure, abridged:
as §3

Data set [28] concerns the target Human immunodeficiency virus type 1 reverse transcriptase (Human immunodeficiency virus 1, UniProt Q72547). Briefly: Inhibitory activity against HIV-1 Reverse Transcriptase with rCdG as the template primer. The procedure, abridged:
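Cell-free assay with purified recombinant HIV-1 RT (p66/p51 dimer). Activity measured as [32P]GTP incorporation into the poly(rC)/oligo(dG) homopolymer template/primer. IC50 is reported as inhibition of enzyme activity.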

The nature of data set [29]: Ratio of CC50/EC50 was determined. To be noted: read-out: TI. The procedure, abridged: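 HIV-1 RF–infected CEM-SS cells (RPMI 1640, 10% heat-inactivated FBS, 2 mM glutamine, penicillin/streptomycin), plus mock-infected CEM-SS in parallel. Cell killing and viability were read by MTS/phenazine ethosulfate reduction at 490 nm 6 days after infection. […] Index = CC50 ÷ EC50. Triplicate tests.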

Data set [30] can be described thus: Antiviral activity against subtype isolate E strain in PBLs (peripheral blood lymphocytes). It counts as functional, cell-based. To be noted: Homo sapiens.
For data set [31], the system named is CCRF-CEM. Briefly: Antiviral activity against site directed resistant isolates in HIV-1 A98G CEM cells. It is filed as functional, cell-based, Homo sapiens. The procedure, abridged:
as §4

The term IC50 denotes the concentration that inhibits the measured activity by half. Read a high IC50 as weaker potency in that assay. Broadly, the CC50 is the concentration at which the toxic effect on the cells reaches its halfway point. Low values mean harm at low concentration, high ones better tolerance by the cells. By EC50 is commonly meant the concentration that produces a half-maximal response. Take `COC(=O)CCCC=C(c1cc(Cl)c(OC)c(C(=O)OC)c1)c1cc(Cl)c(OC)c(C(=O)OC)c1`: the IC50 in [1] is more than 20000 nM; in [2] it was 3300 nM; in data set [3], 1300 nM; in data set [4], 850 nM; in [5], 5400 nM; in [6], 600 nM. Also, the half-inhibitory concentration (IC50) is 12700 nM in data set [7]; 12000 nM in data set [8]; 366 nM in data set [9]; 100 nM in data set [10]; 180 nM in data set [11]; 75 nM in data set [13]. Besides, the 50% inhibitory concentration (IC50) in data set [14] was more than 20000 nM; in [15] it was 800 nM; in [16] it was 1300 nM; in data set [17], 750 nM; in data set [19], 600 nM; in data set [20], 408 nM. Also, the IC50 in data set [21] amounted to 600 nM; in [22], 490 nM; in data set [23], 410 nM; in data set [24] it was 469 nM; in data set [25], 1300 nM; in data set [26], 16900 nM. This molecule registered a CC50 in [12] of 31600 nM. Further, in [18], the EC50 was found to be 13 nM.

Take `COC(=O)c1cc(C(=CCCCC(=O)OC(C)C)c2cc(C)c(OC)c(C(=O)OC)c2)cc(C)c1OC`: the 50% cytotoxic concentration (CC50) in data set [12] came out at 4320 nM. Also, the EC50 result in data set [27] is “Not Active”. The same molecule had an IC50 in [28] of 60400 nM.

Turning to `COC(=O)c1cc(C(=CCCNC(C)=O)c2cc(Cl)c(OC)c(C(=O)OC)c2)cc(Cl)c1OC`, the CC50 in data set [12] amounted to 19100 nM. In addition, the EC50 entry in [27] is on record as “Not Active”. The molecule further showed an IC50 in [28] of more than 100000 nM.

Turning to `CCOC(=O)CCCC=C(c1cc(Br)c(OC)c(C(=O)OC)c1)c1cc(Br)c(OC)c(C(=O)OC)c1`, the selectivity ratio in data set [29] is 2360. Moreover, the IC50 was determined as 7020 nM in data set [1]; 1800 nM in data set [2]; 760 nM in [3]; 440 nM in data set [4]; 4400 nM in [5]; 400 nM in [6]. In addition, the concentration for half-maximal inhibition (IC50) was 4900 nM in data set [7] (Homo sapiens); 21000 nM in data set [8] (Homo sapiens); 100 nM in data set [30]; 957 nM in data set [9]; 200 nM in data set [10]; 30 nM in data set [11]. Moreover, the concentration for half-maximal inhibition (IC50) in data set [13] was determined as 70 nM; in data set [14], 4400 nM; in [31], 15 nM; in data set [15], 1000 nM; in [16], 2500 nM; in [17], 200 nM. The IC50 in data set [19] was 460 nM; in data set [20], 15 nM; in [22] it was 370 nM; in [23], 150 nM; in data set [24] it was 352 nM; in data set [25], 1100 nM. The values for the IC50 in data set [28] and in data set [26] were 359 nM and 6300 nM, respectively. In data set [12], this molecule returned a CC50 of 16500 nM. For the same molecule, in data set [18], the EC50 came out at 7 nM.

Regarding `Cc1ccnc2c1NC(=O)c1cccnc1N2C1CC1` [NEVIRAPINE], the half-maximal inhibitory concentration (IC50) in data set [1] stood at 1880 nM; in [2], 8300 nM; in [4] it was 29 nM; in data set [9], 5 nM; in [13], 8 nM; in [14], 8270 nM. The IC50 in [31] stood at 222 nM; in data set [16], 70 nM; in data set [19] it was 1440 nM; in data set [20], 180 nM; in [22], 207 nM; in [24], 61 nM.
